Values after ≈ are worked out from the molar mass of the structure shown.
Assays:
Assay type in all cases: functional
Staphylococcus aureus = test: Antibacterial activity against Staphylococcus aureus ATCC 25923 after 20 hrs by MTT assay; conditions: ATCC 25923, 20 h
Outline: (§1)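 Overnight cultures in nutrient broth at 37 °C, diluted to ca. 10⁵ cells/mL in fresh medium. Compounds from 1 mg/mL MeOH stocks dried in wells, redissolved in DMSO plus broth and culture, then twofold serial dilutions in bacterial suspension. Plates held 20 h at 37 °C in moist atmosphere; 0.25% aqueous MTT added, 4 h further incubation; living bacteria seen as violet turbidity.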

[1] = system: Staphylococcus epidermidis; test: Antibacterial activity against Staphylococcus epidermidis ATCC 12228 after 20 hrs by MTT assay; conditions: ATCC 12228, 20 h; outline: as §1
Micrococcus luteus = test: Antibacterial activity against Micrococcus luteus ATCC 9341 after 20 hrs by MTT assay; conditions: ATCC 9341, 20 h; outline: as §1
Bacillus cereus = test: Antibacterial activity against Bacillus cereus ATCC 10702 after 20 hrs by MTT assay; conditions: ATCC 10702, 20 h; outline: as §1

SMILES | MIC (Staphylococcus aureus) [µg/mL] | MIC [1] [µg/mL] | MIC (Micrococcus luteus) [µg/mL] | MIC (Bacillus cereus) [µg/mL]
O=C(/C=C/c1ccc(O)cc1)O[C@@H]1[C@@H](O)[C@H](Oc2c(-c3ccc(O)cc3)oc3cc(O)cc(O)c3c2=O)O[C@H](CO)[C@H]1O | > 256 | > 256 | > 256 | > 256
COc1cc(/C=C/C(=O)OC[C@H]2O[C@@H](Oc3c(-c4ccc(O)cc4)oc4cc(O)cc(O)c4c3=O)[C@H](O)[C@@H](OC(=O)/C=C/c3ccc(O)cc3)[C@@H]2O)ccc1O | > 256 | > 256 | > 256 | > 256
O=C(N[C@H](CO)[C@H](O)c1ccc([N+](=O)[O-])cc1)C(Cl)Cl [CHLORAMPHENICOL] | 4 (≈ 12.4 µM) | 4 (≈ 12.4 µM) | 2 (≈ 6.19 µM) | 2 (≈ 6.19 µM)
COc1cc(C(O)C(CO)Oc2ccc(/C=C/C(=O)OC[C@H]3O[C@@H](Oc4c(-c5ccc(O)cc5)oc5cc(O)cc(O)c5c4=O)[C@H](O)[C@@H](OC(=O)/C=C/c4ccc(O)cc4)[C@@H]3O)cc2OC)ccc1O (some centres not stated) [STENOPALUSTROSIDE E] | > 256 | > 256 | > 256 | > 256
O=C(/C=C/c1ccc(O)cc1)OC[C@H]1O[C@@H](Oc2c(-c3ccc(O)cc3)oc3cc(O)cc(O)c3c2=O)[C@H](O)[C@@H](O)[C@@H]1O [TILIROSIDE] | > 256 | > 256 | > 256 | > 256

Further lines, results first:

MIC (Staphylococcus aureus) [µg/mL] | MIC [1] [µg/mL] | MIC (Micrococcus luteus) [µg/mL] | MIC (Bacillus cereus) [µg/mL] | SMILES
> 256 | > 256 | > 256 | > 256 | O=C(/C=C/c1ccc(O)cc1)OC[C@H]1O[C@@H](Oc2c(-c3ccc(O)cc3)oc3cc(O)cc(O)c3c2=O)[C@H](O)[C@@H](OC(=O)/C=C/c2ccc(O)cc2)[C@@H]1O
16 (≈ 21.6 µM) | 2 (≈ 2.7 µM) | 8 (≈ 10.8 µM) | 4 (≈ 5.4 µM) | O=C(/C=C\c1ccc(O)cc1)OC[C@H]1O[C@@H](Oc2c(-c3ccc(O)cc3)oc3cc(O)cc(O)c3c2=O)[C@H](O)[C@@H](OC(=O)/C=C\c2ccc(O)cc2)[C@@H]1O [STENOPALUSTROSIDE A]
32 (≈ 41.5 µM) | 64 (≈ 83 µM) | 16 (≈ 20.8 µM) | 8 (≈ 10.4 µM) | COc1cc(/C=C/C(=O)OC[C@H]2O[C@@H](Oc3c(-c4ccc(O)cc4)oc4cc(O)cc(O)c4c3=O)[C@H](O)[C@@H](OC(=O)/C=C\c3ccc(O)cc3)[C@@H]2O)ccc1O [STENOPALUSTROSIDE B]

From ChEMBL document CHEMBL1157987, “Acylated flavonol glycosides from leaves of Stenochlaena palustris” (1999)
